Data from ChEMBL document CHEMBL1148918, “New pseudopterosin and seco-pseudopterosin diterpene glycosides from two Colombian isolates of Pseudopterogorgia elisabethae and their diverse biological activities” (J Nat Prod, 2004).
In brackets after ≈: the same amount, converted by molar mass.

Key:
[1] = system: Mycobacterium tuberculosis; experiment: Antimycobacterial activity against Mycobacterium tuberculosis H37Rv at 6.25 ug/mL; format: functional
Microglia [2] = experiment: (§1) Antiinflammatory activity in LPS-stimulated rat neonatal microglia assessed as inhibition of PMA-induced TXB2 production preincubated 15 mins prior to PMA challenge; format: functional, cell-based
In short: (§2)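 Neonatal rat microglia, 2 × 10^5 cells/well, primed 17 h with LPS (0.3 ng/mL) in DMEM + 10% FBS + penicillin/streptomycin at 35.9 °C, 5% CO2. Cells washed with warm HBSS, given compound (0.01-10 µM) or DMSO vehicle for 15 min, then PMA (1 µM). Triplicate wells, two independent experiments.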

[3] = as §1; format: functional, cell-based; in short: as §2
Microglia [4] = experiment: (§3) Antiinflammatory activity in LPS-stimulated rat neonatal microglia assessed as drug level causing 50% PMA-induced LDH release preincubated 15 mins prior to PMA challenge by spectrophotometry; format: functional; in short: as §2
[5] = as §3; format: functional; in short: as §2
Microglia [6] = experiment: (§4) Antiinflammatory activity in LPS-stimulated rat neonatal microglia assessed as inhibition of PMA-induced superoxide anion production preincubated 15 mins prior to PMA challenge; format: functional, cell-based; in short: as §2
[7] = as §4; format: functional, cell-based; in short: as §2
Human alphaherpesvirus 2 = experiment: Antiviral activity against HSV2; format: functional, organism-based
Human alphaherpesvirus 1 = experiment: Antiviral activity against HSV1; format: functional, organism-based
Human alphaherpesvirus 3 = experiment: Antiviral activity against VZV; format: functional, organism-based
Plasmodium falciparum = experiment: Antimalarial activity against chloroquine-resistant Plasmodium falciparum W2 after 48 hrs by fluorimetry; format: functional, organism-based; settings: W2, 48 h
NCI-H460 = experiment: Cytotoxicity against human NCI-H460 cells relative to control; format: functional; parameters: concentration or dose not given beside the values
In short: (§5)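 One-dose primary screen on a three-line panel (MCF-7, NCI-H460, SF268). Growth of treated cells given as percent of untreated controls.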

MCF7 = experiment: Cytotoxicity against human MCF7 cells relative to control; format: functional; parameters: concentration or dose not given beside the values; in short: as §5
Human betaherpesvirus 5 = experiment: Antiviral activity against HCMV; format: functional, organism-based
SF-268 = experiment: Cytotoxicity against human SF268 cells relative to control; format: functional; parameters: concentration or dose not given beside the values; in short: as §5
[8] = Cytotoxicity against human NCI60 cells; format: functional

CC(=O)O[C@@H]1[C@@H](Oc2c(C)cc3c(c2O)[C@@H](C)CC[C@@H]3[C@@H](C)CCC=C(C)C)OC[C@@H](O)[C@H]1O
inhibition at 6.25 µg/mL [1]: 37% | Activity (Microglia [2]): Dose-dependent effect | IC50 [3]: > 10 µM | Activity (Microglia [4]): Dose-dependent effect | Activity [5]: 10 µM | Activity (Microglia [6]): Dose-dependent effect | IC50 [7]: > 10 µM

CC(=O)O[C@@H]1CO[C@H](Oc2c(C)cc3c(c2O)[C@@H](C)CC[C@@H]3[C@@H](C)CCC=C(C)C)[C@@H](O)[C@@H]1O
inhibition at 6.25 µg/mL [1]: 25% | Activity (Microglia [2]): Dose-dependent effect | IC50 [3]: > 10 µM | Activity (Microglia [4]): Dose-dependent effect | Activity [5]: 3.6 µM | Activity (Microglia [6]): Dose-dependent effect | IC50 [7]: > 10 µM

Nc1nc2c(ncn2COCCO)c(=O)[nH]1 [ACYCLOVIR]
EC50 (Human alphaherpesvirus 2): 0.95 µM | EC50 (Human alphaherpesvirus 1): 0.95 µM

CC(=O)O[C@H]1[C@@H](O)[C@H](O)[C@H](Oc2c(C)c3c4c(c2O)[C@@H](C)CC[C@@H]4[C@@H](C)C[C@H]3C=C(C)C)O[C@H]1C [PSEUDOPTEROSIN P]
EC50 (Human alphaherpesvirus 3): 2.6 µM | EC50 (Human alphaherpesvirus 2): 2.9 µM | inhibition at 6.25 µg/mL [1]: 76% | IC50 (Plasmodium falciparum): 12 µg/mL (≈ 24.6 µM) | Activity (NCI-H460): 0% | Activity (MCF7): 0% | EC50 (Human betaherpesvirus 5): 2.9 µM | Activity (SF-268): 0% | Activity (Microglia [2]): Dose-dependent effect | IC50 [3]: > 10 µM | GI50 [8]: 1.7 µM | Activity (Microglia [4]): Dose-dependent effect | Activity [5]: 0.6 µM | Activity (Microglia [6]): Dose-dependent effect | IC50 [7]: > 10 µM | EC50 (Human alphaherpesvirus 1): 2.9 µM

CC(=O)O[C@H]1[C@H](O)[C@H](Oc2c(C)c3c4c(c2O)[C@@H](C)CC[C@@H]4[C@@H](C)C[C@H]3C=C(C)C)O[C@@H](C)[C@H]1O [PSEUDOPTEROSIN Q]
inhibition at 6.25 µg/mL [1]: 37% | IC50 (Plasmodium falciparum): 15 µg/mL (≈ 30.7 µM) | Activity (NCI-H460): 101% | Activity (MCF7): 103% | Activity (SF-268): 107% | Activity (Microglia [2]): Dose-dependent effect | IC50 [3]: 4.7 µM | Activity (Microglia [4]): Dose-dependent effect | Activity [5]: 3.4 µM | Activity (Microglia [6]): Dose-dependent effect | IC50 [7]: 11.2 µM

CC(=O)O[C@@H]1CO[C@H](Oc2c(C)c3c4c(c2O)[C@@H](C)CC[C@@H]4[C@@H](C)C[C@H]3C=C(C)C)[C@@H](O)[C@@H]1O [PSEUDOPTEROSIN U]
inhibition at 6.25 µg/mL [1]: 43% | IC50 (Plasmodium falciparum): 19 µg/mL (≈ 40 µM) | Activity (NCI-H460): 0% | Activity (MCF7): 0% | Activity (SF-268): 0% | Activity (Microglia [2]): Dose-dependent effect | IC50 [3]: > 10 µM | GI50 [8]: 20 µM | Activity (Microglia [4]): Dose-dependent effect | Activity [5]: 0.7 µM | Activity (Microglia [6]): Dose-dependent effect | IC50 [7]: 14.7 µM

CC(=O)O[C@H]1[C@H](O)[C@@H](Oc2c(C)c3c4c(c2O)[C@@H](C)CC[C@@H]4[C@@H](C)C[C@H]3C=C(C)C)OC[C@H]1O [PSEUDOPTEROSIN V]
inhibition at 6.25 µg/mL [1]: 25% | IC50 (Plasmodium falciparum): 1 µg/mL (≈ 2.11 µM) | Activity (NCI-H460): 0% | Activity (MCF7): 0% | Activity (SF-268): 0% | Activity (Microglia [2]): Dose-dependent effect | IC50 [3]: > 10 µM | GI50 [8]: 20 µM | Activity (Microglia [4]): Dose-dependent effect | Activity [5]: 2.2 µM | Activity (Microglia [6]): Dose-dependent effect | IC50 [7]: > 10 µM

CC(=O)O[C@H]1[C@H](O)[C@@H](Oc2c(C)c3c4c(c2O)[C@@H](C)CC[C@@H]4[C@@H](C)C[C@H]3C=C(C)C)OC[C@H]1OC(C)=O [PSEUDOPTEROSIN W]
Activity (NCI-H460): 0% | Activity (MCF7): 0% | Activity (SF-268): 0% | Activity (Microglia [2]): Dose-dependent effect | IC50 [3]: > 10 µM | Activity (Microglia [4]): Dose-dependent effect | Activity [5]: 10 µM | Activity (Microglia [6]): Dose-dependent effect | IC50 [7]: > 10 µM

CC(=O)O[C@@H]1[C@@H](Oc2c(C)c3c4c(c2O)[C@@H](C)CC[C@@H]4[C@@H](C)C[C@H]3C=C(C)C)OC[C@@H](OC(C)=O)[C@H]1O [PSEUDOPTEROSIN X]
Activity (Microglia [2]): Dose-dependent effect | IC50 [3]: > 10 µM | Activity (Microglia [4]): Dose-dependent effect | Activity [5]: 2.35 µM | Activity (Microglia [6]): Dose-dependent effect | IC50 [7]: 10 µM
